IMP-1 inh – inhibitors of Pseudomonas aeruginosa IMP-1 metallo-beta-lactamase; purified IMP-1, nitrocefin hydrolysis, epi-absorbance fluorescence; inhibition, % at 5.6 µM; actives 0.45% (n = 290,000);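 active = inhibition above the mean plus 3 SD of all compounds in the same screening run, cut at about 4.5% in these data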;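 also: 0% = IMP-1 with DMSO and 100% = DMSO wells lacking enzyme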
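System: purified IMP-1 / Input: IMP-1 dispensed at 0.2 nM / Medium: 50 mM HEPES pH 7.1, 50 µM ZnSO4, 0.05% Brij 35 / Timing: 15 min enzyme–compound preincubation, then 25 min nitrocefin reaction, 25 °C / Technique: plate fluorescence quenching by hydrolysis product, ex 480/em 530 nm / Repeats: singlicate testing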
PHOSPHO1 block – inhibitors of human PHOSPHO1 phosphatase | recombinant PHOSPHO1, absorbance phosphatase assay | inhibition, % at 13.3 µM | actives 1.1% (n = 290,000) | AID 1565; in the data active = inhibition above about 60%
Target sequence (Q8TCT1 whole entry, looked up): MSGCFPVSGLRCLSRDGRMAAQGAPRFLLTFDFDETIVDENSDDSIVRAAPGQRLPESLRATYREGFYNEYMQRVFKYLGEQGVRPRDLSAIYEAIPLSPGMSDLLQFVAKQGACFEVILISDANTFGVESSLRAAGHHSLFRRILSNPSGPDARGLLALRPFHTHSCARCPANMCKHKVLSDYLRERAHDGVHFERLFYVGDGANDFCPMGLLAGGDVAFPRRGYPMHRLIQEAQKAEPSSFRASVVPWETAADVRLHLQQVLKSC
VIM-2 inh – inhibitors of Pseudomonas aeruginosa VIM-2 metallo-beta-lactamase; AID 1527; purified VIM-2, nitrocefin hydrolysis, epi-absorbance fluorescence; actives 0.89% (n = 290,000); inhibition, % at 5.6 µM;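 active = inhibition above the mean of all tested compounds plus 3 SD, cutoff set per screening run, cut at about 7.5% in these data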;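 also: red hydrolysis product quenches plate fluorescence so inhibitors raise well fluorescence; 0% = enzyme with DMSO and 100% = DMSO without enzyme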
CR mimetic SO – lowers age-related superoxide in aged yeast cells; S. cerevisiae aged cells, superoxide DHE fluorescence; hits give low values; superoxide response (% of plate mean), % at 10 µM; actives 0.18% (n = 330,000); AID 2690;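 active = superoxide response under a set limit, about three screen SD below normal, cut at about 65% in these data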;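 also: yeast aged for seven days with compound at 30 °C before DHE staining; 100% = average MFI of all compound-treated wells on the plate with controls excluded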
PvdQ acylase – P. aeruginosa PvdQ acylase inhibition; purified PvdQ acylase, fluorescence plate reader; inhibition, % at 10 µM; actives 0.063% (n = 340,000); AID 488965; in the data active = inhibition above about 30%, passing the limit was not always enough;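 also: 0% = vehicle neutral wells and 100% = reference inhibitor wells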
* marks the source's active call; other numbers are inactive results; x = no result given. Rows were chosen to be rich in hits. Some 2.2% of all compounds tested hit in one or more screens of this group.

SMILES | IMP-1 inh | PHOSPHO1 block | VIM-2 inh | CR mimetic SO | PvdQ acylase
Cc1nc2c3cc(Cl)ccc3n(CCN3CCCCC3)c2s1 | 5.1* | 16.8 | 4.9 | 90.9 | -8.8
COc1cc2c(cc1OC)C(C(=O)Nc1ccc(F)c(Cl)c1)CC(=O)N2 (stereo not drawn) | -1.8 | 34.8 | -0.9 | 97.4 | 0.0
COc1ccc(C(=O)NNc2ccccc2)cc1OC | -1.5 | 76.8* | -7.5 | 99.8 | -4.1
CCCCn1c(-c2csc3ccccc23)n[nH]c1=S | -6.0 | 95.0* | -3.7 | 83.1 | -5.5
CCc1ccc2c(c1)c1nc(C)sc1n2CC | 1.0 | 91.5* | 1.0 | 81.8 | -12.8
Cc1ccc(C(C(=O)NC2CCCCC2)N(Cc2ccccc2)C(=O)Cc2c[nH]c3ccccc23)o1 (stereo not drawn) | -4.0 | -20.0 | -3.0 | 107.6 | -19.4
COCCCNC(=O)c1ccc(N2CCCC2)c(NS(=O)(=O)c2ccc(C)cc2)c1 | -4.6 | 63.7* | -2.6 | 109.5 | -5.7
Cc1nc2ccccc2c2oc(C(=O)N3CCc4ccccc4C3)cc12 | -4.3 | 5.1 | 4.2 | 100.8 | 17.4
Cc1ccc(-n2c(Cc3cccn3C)nnc2SCC(=O)NCc2ccco2)cc1 | 0.3 | 78.5* | -1.9 | 118.9 | -1.4
CCCCc1c(C)c(C#N)c2nc3ccccc3n2c1NCCN(C)C | -2.0 | 18.5 | 2.7 | x | -16.2
COc1ccc([C@H]2CC(=O)C=C(c3cccc(C(C)C)c3)C2)cc1OC | x | x | x | 72.6 | -10.6
Nc1cccc2[nH]c(C(F)(F)F)nc12 | 14.9* | -3.4 | 2.6 | 107.9 | -3.2
CNC(=O)C(Sc1nc(C)nc2c1oc1ccccc12)C(C)=O (stereo not drawn) | -0.9 | 88.1* | 1.8 | 113.4 | -16.4
COCCCN(C(=O)c1ccccc1F)c1nc(-c2ccc(OC)cc2)cs1 | -2.6 | 23.9 | -2.9 | 99.5 | -3.4
O=C(c1ccc2nccnc2c1)N1CCN(c2cccc(C(F)(F)F)c2)CC1 | x | x | x | 77.2 | -14.1
CC(C)(O)c1[nH]c2ccc(C#N)cc2c1C(C)(C)O | 4.9* | -7.3 | 2.5 | 106.9 | x
Cc1ccc(C(=O)NC(C)C2CC3CCC2C3)c(C)c1 (stereo not drawn) | -1.4 | 7.0 | -4.0 | 105.4 | -13.7
Cc1ccnc2nc(C(=O)Nc3nc4ccccc4s3)nn12 | 5.0* | 22.0 | 0.8 | 89.7 | 10.1
S=c1[nH]nc(CSc2nc3ccccc3s2)o1 | -2.8 | 105.3* | -1.1 | 117.6 | -2.8
Cc1oc2c(cc(NS(=O)(=O)c3ccc(Cl)cc3)c3ccccc32)c1C(=O)O | 2.5 | 21.8 | -0.1 | 111.3 | -10.7
NC(=O)Cn1c(=O)n(CCC(=O)NCCSCc2ccccc2)c(=O)c2ccccc21 | -5.3 | 8.4 | -4.1 | 92.6 | -10.8
Cc1cc(C(=O)NCc2cc(C(=O)O)oc2C)c(C)o1 | -8.8 | -4.0 | -1.3 | 102.7 | 2.0
COc1ccc(S(=O)(=O)N2CCCCC2)cc1NC(=O)c1cccc(S(=O)(=O)N2CC(C)OC(C)C2)c1 (stereo not drawn) | x | x | x | x | -6.6
Cc1ccc(NC(=O)CCC(=O)c2cccs2)c(O)c1 | -2.0 | 34.7 | -3.5 | 110.1 | -1.6
CC(=O)NCCc1nc2cc(NC(=O)c3cccs3)ccc2n1C | -1.1 | 6.7 | -2.5 | 119.0 | -19.7
SMILES | IMP-1 inh | PHOSPHO1 block | VIM-2 inh | CR mimetic SO | PvdQ acylase
CC12CCC(C(=O)Nc3nc4ccc(Br)cc4s3)(OC1=O)C2(C)C (stereo not drawn) | -2.5 | 8.3 | -2.5 | 114.4 | -0.8
CCn1c(SCC(=O)c2cc(C)n(CC3CCCO3)c2C)nc2ccccc21 (stereo not drawn) | -1.4 | 73.4* | -1.8 | 90.1 | -11.4
CCCCn1c(-c2csc3c2CCC(C)C3)n[nH]c1=S (stereo not drawn) | -1.9 | 84.1* | -0.3 | 115.0 | -9.9
C[C@@H]1CN([C@@H](C)CO)C(=O)c2cc(NC(=O)C3CC3)ccc2O[C@@H]1CN(C)C(=O)NC1CCCCC1 | x | x | x | 95.4 | -9.8
O=C(Cn1nc(C(F)F)cc1C(F)F)NNC(=S)Nc1ccc(Cl)cc1 | -5.9 | 99.7* | -4.7 | 87.5 | -8.3
Clc1cccc(Cl)c1CSc1nnc([C@@H]2CCCN2)o1 | 5.0* | 28.2 | 1.3 | 102.8 | -17.0
Clc1ccc2[nH]c3c(NCCCN4CCOCC4)ncnc3c2c1 | 1.6 | 6.8 | 9.9* | 93.8 | 3.9
CC1CCN(C(=O)CSc2nncn2-c2ccccn2)CC1 | 2.1 | 73.8* | -1.5 | 97.7 | -10.8
COc1ccc(Cc2nc3ccc(C(=O)N4C[C@@H](C)O[C@@H](C)C4)cc3o2)cc1OC | -2.9 | 64.0* | -2.9 | 105.0 | -15.7
c1ccc(-n2nnc3c(N4CCOCC4)ncnc32)cc1 | -2.9 | 68.5* | -2.0 | 112.6 | -7.5

From PubChem
